According to ChEMBL document CHEMBL1132482, “Discovery of a series of cyclohexylethylamine-containing protein farnesyltransferase inhibitors exhibiting potent cellular activity” (J Med Chem, 1999):

How the values were obtained:
[1] = target: Protein farnesyltransferase (Rattus norvegicus, UniProt Q02293+Q04631); experiment: In vitro inhibitory activity against Farnesyltransferase (FTase); assay type: protein-complex assay
Procedure, shortened: (§1)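 Compounds were generally tested once, with some tested at n = 2, 4 or 8. Enzyme values are IC50 and cellular values are EC50 (nM). Stated assay reliability is ±50% for the in vitro assay and ±50–100% for the cellular assay. A 3-fold difference is treated as significant.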

Rattus norvegicus [2] = species on record: Rattus norvegicus; experiment: Inhibitory activity against whole cell Ras prenylation; assay type: functional; procedure, shortened: as §1
Rattus norvegicus [3] = species on record: Rattus norvegicus; experiment: Inhibitory activity against whole cell Ras prenylation at a concentration of 300 nM; assay type: functional
Rattus norvegicus [4] = species on record: Rattus norvegicus; experiment: Inhibitory activity against whole cell Ras prenylation at a concentration of 1000 nM; assay type: functional
Rattus norvegicus [5] = species on record: Rattus norvegicus; experiment: Inhibitory activity against whole cell Ras prenylation at a concentration of 50 nM; assay type: functional

| IC50 [1] | EC50 (Rattus norvegicus [2]) | SMILES | inhibition at 0.3 µM (Rattus norvegicus [3]) | inhibition at 1 µM (Rattus norvegicus [4]) | inhibition at 0.05 µM (Rattus norvegicus [5]) |
| --- | --- | --- | --- | --- | --- |
| 0.2 nM | 12 nM | CSCC[C@H](NC(=O)c1ccc(CN[C@H](CSc2ccccc2)CC2CCCCC2)cc1-c1ccccc1C)C(=O)O |  |  |  |
| 10 nM |  | CSCC[C@H](NC(=O)c1ccc(CN[C@@H](CO)C2CCCCC2)cc1-c1ccccc1C)C(=O)O |  |  |  |
| 0.6 nM | 2.8 nM | CSCC[C@H](NC(=O)c1ccc(CN[C@H](CSC(C)(C)C)CC2CCCCC2)cc1-c1ccccc1C)C(=O)O |  |  |  |
| 1 nM |  | CCSC[C@H](CC1CCCCC1)NCc1ccc(C(=O)N[C@@H](CCS(C)(=O)=O)C(=O)O)c(-c2ccccc2C)c1 | 34% |  |  |
| 0.41 nM |  | CSCC[C@H](NC(=O)c1ccc(CN[C@H](CSC2CCCCC2)CC2CCCCC2)cc1-c1ccccc1C)C(=O)O |  | 80% |  |
| 8 nM |  | CSCC[C@H](NC(=O)c1ccc(CN[C@H](CO)CC2CCCCC2)cc1-c1ccccc1)C(=O)O |  |  |  |
| 1.2 nM |  | CCS(=O)(=O)C[C@H](CC1CCCCC1)NCc1ccc(C(=O)N[C@@H](CCS(C)(=O)=O)C(=O)O)c(-c2ccccc2C)c1 |  | 63% |  |
| 12 nM |  | CSCC[C@H](NC(=O)c1ccc(CN[C@@H](CO)CC2CCCCC2)cc1-c1ccccc1C)C(=O)O |  |  |  |
| 0.17 nM | 200 nM | CSCC[C@H](NC(=O)c1ccc(CNCCC2CCCCC2)cc1-c1ccccc1C)C(=O)O |  |  |  |
| 0.7 nM | > 1000 nM | CC[C@H](CC1CCCCC1)NCc1ccc(C(=O)N[C@@H](CCSC)C(=O)O)c(-c2ccccc2C)c1 |  |  |  |
| 1.1 nM | > 1000 nM | CSCC[C@H](NC(=O)c1ccc(CN(CCC2CCCCC2)C(=O)c2ccccc2)cc1-c1ccccc1C)C(=O)O |  |  |  |
| 2.9 nM | > 1000 nM | CSCC[C@H](NC(=O)c1ccc(CN(CCC2CCCCC2)C(C)=O)cc1-c1ccccc1C)C(=O)O |  |  |  |
| 0.46 nM | 4.3 nM | CCCC[C@H](CC1CCCCC1)NCc1ccc(C(=O)N[C@@H](CCSC)C(=O)O)c(-c2ccccc2C)c1 |  |  |  |
| 3.5 nM | > 1000 nM | CSCC[C@H](NC(=O)c1ccc(CN(CCC2CCCCC2)Cc2ccccc2)cc1-c1ccccc1C)C(=O)O |  |  |  |
| 0.22 nM |  | CSCC[C@H](NC(=O)c1ccc(CN[C@H](/C=C/CC(C)C)CC2CCCCC2)cc1-c1ccccc1C)C(=O)O |  |  |  |
| 0.42 nM |  | CSCC[C@H](NC(=O)c1ccc(CN[C@H](CSc2ccccc2C)CC2CCCCC2)cc1-c1ccccc1C)C(=O)O |  | 77% |  |
| 4.6 nM |  | CSCC[C@H](NC(=O)c1ccc(CN[C@H](CO)Cc2ccccc2)cc1-c1ccccc1C)C(=O)O |  |  |  |
| 0.2 nM | 4.4 nM | CCSC[C@H](CC1CCCCC1)NCc1ccc(C(=O)N[C@@H](CCSC)C(=O)O)c(-c2ccccc2C)c1 |  |  |  |
| 0.16 nM | 190 nM | CSCC[C@H](NC(=O)c1ccc(CN[C@H](CO)CC2CCCCC2)cc1-c1ccccc1C)C(=O)O |  |  |  |
| 0.14 nM |  | CCS(=O)(=O)C[C@H](CC1CCCCC1)NCc1ccc(C(=O)N[C@@H](CCSC)C(=O)O)c(-c2ccccc2C)c1 |  |  | 59% |
| 0.87 nM | 12 nM | CSCC[C@H](NC(=O)c1ccc(CN(C)CCC2CCCCC2)cc1-c1ccccc1C)C(=O)O |  |  |  |
| 0.25 nM |  | CSCC[C@H](NC(=O)c1ccc(CNC(CC2CCCCC2)CC2CCCCC2)cc1-c1ccccc1C)C(=O)O |  | 75% |  |
| 0.17 nM | 160 nM | CSCC[C@H](NC(=O)c1ccc(CN(CCC2CCCCC2)C(=O)OC(C)(C)C)cc1-c1ccccc1C)C(=O)O |  |  |  |
| 0.28 nM | 52 nM | CSCC[C@H](NC(=O)c1ccc(CN[C@H](CCCC(C)C)CC2CCCCC2)cc1-c1ccccc1C)C(=O)O |  |  |  |
| 0.66 nM |  | COC[C@H](CC1CCCCC1)NCc1ccc(C(=O)N[C@@H](CCSC)C(=O)O)c(-c2ccccc2C)c1 | 47% |  |  |
| 0.7 nM | > 1000 nM | CSCC[C@H](NC(=O)c1ccc(CN[C@H](C)CC2CCCCC2)cc1-c1ccccc1C)C(=O)O |  |  |  |
| 4 nM |  | CSCC[C@H](NC(=O)c1ccc(CN[C@H](CO)C2CCCCC2)cc1-c1ccccc1C)C(=O)O |  |  |  |
